Source: PubChem BioAssay (several laboratories)
BaF3 parental: counter-screen for JAK2V617F inhibitors: parental Ba/F3 viability inhibitors. CellTiter-Glo ATP luminescence. inhibition, % at 5.6 µM. 1.1% of 220,000 active. AID 1486;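 active = inhibition above a per-campaign cutoff, the mean inhibition of all tested compounds plus 3 SD, cut at about 27% in these data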;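 note: 0% = DMSO wells and 100% = JAK Inhibitor I control wells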
Ba/F3 V617F tox: loss of viability in JAK2V617F-driven Ba/F3 cells. Ba/F3 EpoR-JAK2V617F viability, ATP luminescence. inhibition, % at 5.6 µM. 1.1% of 220,000 active. AID 1446;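 active = inhibition above the campaign mean plus 3 SD over all tested compounds, cut at about 24% in these data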;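 note: cytokine-independent growth of Ba/F3 cells driven by EpoR plus mutant JAK2; 0% = DMSO-treated cells and 100% = JAK inhibitor I control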
MT stabilizer: microtubule stabilization, imaging screen | HeLa tubulin immunostaining HCS, 24 h; share of cells brighter than vehicle mean+2SD | % tubulin-high responders, % at 10 µM | 0.83% of 200,000 active;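 active = plate Z-score above 3 for both tubulin-high and condensed-nucleus cell shares, with cell loss under 80%, at 10 µM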;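 note: anti alpha tubulin signal scored within the nucleus-defined area of each cell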
IEC-6 cytotox: IEC-6 cytotoxicity, counter-screen for KLF5 inhibitors | luminescence viability | inhibition, % at 5 µM | 0.78% of 290,000 active | AID 1825; in the data active = inhibition above about 22%;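 note: 0% = plate median of test compound wells and 100% = cytotoxic reference compound wells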
b-catenin transl: beta-catenin nuclear translocation modulation; HeLa beta-catenin nuclear translocation, immunofluorescence imaging; 0.3% of 190,000 active; AID 1665; nuclear translocation activity, % at 5 µM;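 active = nuclear translocation activity above 50% at 5 µM, with a well cell count of 50 or more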;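 note: per-cell ratio of nuclear to cytoplasmic median beta-catenin stain intensity; plate controls were DMSO negative control for no effect and GSK-3 inhibitor IX positive control for full effect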
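Test system: human HeLa cells, native beta-catenin. Compound dosing: 5 µM primary single dose, 0.1% DMSO, 0.02–20 µM confirmation series. Incubation: compound exposure 24 h at 37°C. Detection: beta-catenin immunostaining with DAPI counterstain, 20x imaging, 6 fields/well. Read-out basis: Nuclear/cytoplasmic beta-catenin signal ratio, % activation.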
APP 5UTR inh: APP translation inhibition; SH-SY5Y APP 5'UTR-luciferase reporter, luminescence; inhibition, % at 2 µM; AID 1285; 0.82% of 190,000 active;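 active = inhibition above a set limit, derived from the sample mean plus 3 SD, cut at about 45% in these data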
Active calls of the source: *; . = no result shown. Hits are enriched below; roughly 2.2% of the tested compounds scored in any of these assays.

SMILES	BaF3 parental	Ba/F3 V617F tox	MT stabilizer	IEC-6 cytotox	b-catenin transl	APP 5UTR inh
Cn1cc(CNCc2ccc(OC(F)(F)F)cc2)c(-c2ccc3c(c2)OCCO3)n1	39.5*	46.7*	3.1	13.5	1.5	-10.5
CN1CCN(c2nc3c(c(=O)n(C)c(=O)n3C)n2Cc2ccccc2F)CC1	.	.	.	7.0	.	.
CCc1nonc1NC(=O)c1oc2c(C)c(C)ccc2c1C	.	.	.	-6.4	.	.
COc1ccc(S(=O)(=O)NN(C)c2nc(C(F)(F)F)nc3ccccc23)cc1	3.2	-1.7	24.9*	2.8	-1.8	-19.8
COC(=O)N/N=C/c1cc(Br)ccc1O	9.8	3.3	3.0	1.7	0.4	2.2
O=C(N/N=C/c1ccccc1O)c1cccc(C(F)(F)F)c1	5.2	0.1	3.4	0.7	-3.8	54.1*
COc1ccc(C(=O)C[n+]2cc(-c3ccc(OC)cc3)n3c2CCCC3)cc1	63.7*	65.1*	2.1	4.9	0.3	-15.6
Cc1ccc(-n2c(C)cc(/C=C3\SC(=O)NC3=O)c2C)cc1	.	.	.	-14.3	.	.
COc1ccc(/C=N/NC(=O)CCSc2nc3ccccc3s2)cc1	3.5	-1.4	29.3*	5.2	130.9*	25.9
Cc1cc(C)c(O)c(NC(=S)NC(=O)Cc2ccccc2)c1	.	.	.	9.0	.	.
OCCn1nc(-c2ccccc2)cc1-c1ccccc1	.	.	.	4.3	.	.
COCc1cc(CNC(=O)C2CCC(=O)N(Cc3ccccc3OC)C2)[nH]n1 (centres undefined)	.	.	.	2.7	.	.
COc1ccccc1Nc1ncc(-c2cccs2)s1	-0.6	-2.5	6.5	5.6	106.6*	-8.6
CC(C)(C)NC(=O)C(c1ccc(F)cc1)N(C(=O)CCC(=O)Nc1ccccn1)C1CCCC1 (centres undefined)	.	.	.	1.5	.	.
Cc1cccn2cc(-c3cc4ccccc4oc3=O)nc12	89.8*	-2.3	4.1	3.4	-1.9	-84.5
COc1ccc(-c2ccc(NCCN3CCOCC3)nn2)cc1OC	.	.	.	2.1	.	.
Cn1c(=S)[nH]c2sc3c(c2c1=O)CCC(C(C)(C)C)C3 (centres undefined)	.	.	.	1.9	.	.
Cc1ccccc1C(=O)NC(CC(C)C)C(=O)Nc1cccc(S(=O)(=O)N(C)C)c1 (centres undefined)	41.7*	10.5	4.8	1.0	-1.8	-2.0
Cc1c(Cl)cccc1NC(=O)Nc1cc(C(C)(C)C)on1	.	.	.	8.7	.	.
COc1ccc(-n2ncc(C(C)NS(=O)(=O)c3ccc(C)s3)c2C)cc1 (centres undefined)	.	.	.	-6.3	.	.
CCCCCCn1c(NCC)nc2c1c(=O)n(C)c(=O)n2C	59.4*	54.0*	6.1	16.3	-0.9	1.9
COCCNC(=O)NC1(C(F)(F)F)Oc2ccc(Cl)cc2O1 (centres undefined)	39.3*	46.3*	7.6	11.4	15.0	31.4
CCOc1ccccc1N(C)C(=O)C1CCN(S(=O)(=O)c2cccc3nonc23)CC1	4.7	-2.1	4.1	-3.1	.	62.9*
C[C@]12C=CC(=O)C=C1CC[C@@H]1[C@@H]2[C@@H](O)C[C@@]2(C)[C@H]1CC[C@]2(O)C(=O)CO	.	.	.	5.9	.	.
COCCn1cnc2cc(C)c(C)cc21	43.6*	3.7	6.9	1.3	-2.8	3.6
SMILES	BaF3 parental	Ba/F3 V617F tox	MT stabilizer	IEC-6 cytotox	b-catenin transl	APP 5UTR inh
CCc1ccccc1NC(=S)NN	2.5	-0.2	.	-1.3	0.3	91.6*
Nc1c(Cl)ncnc1NCCc1ccc(O)cc1	29.0*	4.9	.	5.7	0.0	.
CCc1ccc(CCC(=O)Nc2sc3c(c2C#N)CCCC3)o1	3.2	1.1	16.7*	18.8	63.7*	-4.7
CCOC(=O)C(=NC(C)CC)NNc1cccc(C(F)(F)F)c1 (centres undefined)	4.9	3.5	4.1	2.7	1.2	-15.6
O=C(Nc1ccc(Cl)cc1)Nc1ccccc1Sc1ncc([N+](=O)[O-])s1	-2.9	-2.9	.	-3.2	-0.2	.
C=CCn1c(NCc2ccco2)nc2ccccc21	.	.	.	-1.5	.	.
O=C(CCc1nnc(COc2ccccc2)o1)NCCc1cccs1	5.9	-1.4	2.6	-8.2	1.9	-23.2
CCCCOC(=O)Cn1c(=O)c2c(nc(Br)n2Cc2ccccc2)n(C)c1=O	65.7*	1.6	2.4	3.0	-5.7	-3.3
O=C(Nc1cccc(Cl)c1)c1cccc(Oc2ccc([N+](=O)[O-])cc2Cl)c1	6.8	1.6	7.9	2.5	7.6	-7.2
COc1cccc(-c2noc(-c3ccc(Cl)nc3)n2)c1	0.9	3.1	2.2	4.3	-1.6	-124.1
O=c1[nH]c(SCCOc2ccccc2F)nc2ccccc12	-0.1	-3.9	2.6	-0.6	-1.4	-5.6
CCOc1cc(/C=C(\CC(=O)O)c2nc3ccccc3s2)ccc1OC	41.1*	9.0	2.8	11.6	-1.2	-8.8
CNc1ccccc1C(C)(C)c1cc(-c2cccc(Br)c2)no1	76.5*	62.4*	4.8	4.1	0.2	11.2
CCOC(=O)C1(CC2CC2)CCN(Cc2ccc(OC)cc2F)CC1	80.5*	-1.5	3.0	0.2	1.7	9.4
Oc1ccc(Nc2nc(-c3ccc4ccccc4c3)cs2)cc1	57.3*	98.5*	3.0	4.3	.	2.4
CCOc1cc(-c2nc3ccccc3s2)ccc1O	0.4	3.9	.	1.5	7.8	.
CCOc1ccccc1NC(=O)CC1Nc2ccccc2NC1=O (centres undefined)	2.3	-1.7	2.9	2.6	1.1	-1.5
CCN(CC)S(=O)(=O)c1ccc(N/N=C(\C)c2ccncc2)nc1	.	.	.	-2.0	.	.
Cn1c(-c2ccccc2)c(C(=O)CCl)c2ccccc21	5.2	0.8	7.0	2.9	0.6	-12.0
CC(Oc1ccc(Cl)cc1Cl)C(=O)Nc1ccncc1 (centres undefined)	2.2	-0.2	56.1*	-3.6	52.4*	5.4
c1cncc(-c2csc(-c3cccnc3)n2)c1	.	.	.	1.2	.	.
O=C(Nc1cccs1)Nc1c(F)c(F)c(F)c(F)c1F	52.0*	42.6*	3.0	3.9	.	-19.0
COC(=O)CNc1nc(Cl)nc(NC2CCCCC2)n1	.	.	.	3.6	.	.
Cc1ccccc1NC(=O)CSC1=C(C#N)C(c2ccsc2)CC(=O)N1 (centres undefined)	3.3	-1.2	25.9*	0.2	-3.3	1.0
COc1ccc(-c2cc(-c3cccs3)c(C#N)c(SCC(=O)NCc3ccco3)n2)cc1	7.2	7.1	20.3*	0.2	93.9*	96.5*
COC(CNc1nc(SC)nc2sc3c(c12)CCN(C)C3)OC	.	.	.	-1.7	.	.
Cc1cc(/C=C2\SC(=Nc3ccccc3)NC2=O)c(C)n1-c1ccc(S(N)(=O)=O)cc1	62.6*	28.3*	13.2	-4.3	.	52.7*
COc1ccc(-c2c/c(=N\c3nc(-c4ccccc4)c(C)s3)c3ccccc3o2)cc1O	0.4	-6.9	7.0	-5.1	164.6*	-0.8
